Screens (PubChem BioAssay)
IDH1 R132H inh = blocks human IDH1 R132H reductase activity; diaphorase/resazurin fluorescence, 60 min; inhibition, % at 10 µM; 70,000 compounds, 0.18% hits; in the data active = inhibition above about 34%; inconclusive = no clear call, values can overlap the other calls; inactive = below about 11%;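 note: 0% = DMSO and 100% = no enzyme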
Target sequence (O75874 whole entry R132H): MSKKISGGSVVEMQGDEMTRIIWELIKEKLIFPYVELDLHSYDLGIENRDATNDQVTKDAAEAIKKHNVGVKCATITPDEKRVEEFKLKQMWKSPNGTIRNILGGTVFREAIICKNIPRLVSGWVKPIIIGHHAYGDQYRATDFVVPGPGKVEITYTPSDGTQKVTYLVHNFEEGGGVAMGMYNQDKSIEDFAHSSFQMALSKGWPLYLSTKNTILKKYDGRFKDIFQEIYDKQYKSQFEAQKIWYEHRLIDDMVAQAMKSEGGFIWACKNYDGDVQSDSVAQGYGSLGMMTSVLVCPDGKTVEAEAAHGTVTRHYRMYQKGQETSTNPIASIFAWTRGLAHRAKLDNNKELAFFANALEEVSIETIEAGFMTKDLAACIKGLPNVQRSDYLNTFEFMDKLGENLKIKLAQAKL
KDM4C inh = blocks human GASC-1 (KDM4C) demethylase activity; GST-KDM4C 2-372, H3K9me3 peptide, LANCE TR-FRET; inhibition, % at 12.5 µM; 96,000 compounds, 0.15% hits; AID 720574;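 active = mean replicate inhibition above about 25%, with at least 55% of replicates also reaching it, limit read from the data, passing the limit was not always enough; inconclusive = only one of those two conditions met; inactive = neither condition met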
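Test system: N-terminal GST-fused human GASC-1 (KDM4C) fragment, residues 2-372; quantity: GASC-1 enzyme at 10 nM final in reaction; dosing: single dose; schedule: 30 min demethylation and 1 h detection at room temperature; signal: LANCE TR-FRET, excitation 340 nm, emissions 618 and 671 nm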
T cruzi growth-1 = inhibitors of T. cruzi proliferation. 77,000 compounds, 5.9% hits. AID 624255. inhibition, % at 8.34 µM. T. cruzi beta-gal in NIH3T3, GalScreen luminescence, 90 h;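 active = mean inhibition above about 93%, with at least 55% of replicates each passing it, limit read from the data, passing the limit was not always enough; inconclusive = only one of those two conditions holds; inactive = neither condition holds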
T cruzi growth-2 = blocks T. cruzi growth in NIH3T3 host cells; inhibition, % at 8.35 µM; shares compounds with T cruzi growth-1; T. cruzi beta-gal in NIH3T3, GalScreen luminescence, 90 h; AID 651739; 5,600 compounds, 72% hits;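 active = mean replicate inhibition above about 95% and at least 55% of replicates individually reaching it, limit read from the data; inconclusive = only one of the two criteria is met; inactive = neither criterion is met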
T cruzi growth-3 = Trypanosoma cruzi proliferation inhibition | shares compounds with T cruzi growth-1 | T. cruzi beta-gal in NIH3T3, GalScreen luminescence, 90 h | inhibition, % at 2.09 µM | 5,600 compounds, 21% hits | AID 651740;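 active = mean inhibition above about 95%, with at least 55% of replicates also reaching it, limit read from the data; inconclusive = meets just one of the two conditions; inactive = meets neither condition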;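 note: plate controls were neutral control median for no effect and positive control median for full effect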
3T3 cytotox = NIH/3T3 (mouse) viability loss; cytotoxicity (signal decrease), % at 8.35 µM; shares compounds with T cruzi growth-1; 5,600 compounds, 14% hits; NIH/3T3 viability, CellTiter-Glo ATP luminescence, 90 h; AID 651742;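 active = mean signal decrease across replicates above about 35% based on untreated-well scatter, with enough replicates individually passing, limit read from the data; inconclusive = no rule stated though some were filed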;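 note: 0% = median of neutral control wells and 100% = median of positive control wells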
NIH3T3 tox 2 = cytotoxicity in mouse NIH/3T3 fibroblasts; NIH/3T3 viability, CellTiter-Glo ATP luminescence, 90 h; inhibition, % at 24.9 µM; shares compounds with T cruzi growth-1; 5,600 compounds, 56% hits;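 active = mean loss of cell viability signal at or above a set limit, and enough replicates individually reaching it; inconclusive = meets only the mean limit or only the replicate share; inactive = meets neither condition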;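 note: 0% = median of neutral control wells and 100% = median of positive control wells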
Active calls of the source: *; ! = not active in a repeat. Many of the other results were omitted from the sample, so hits are more common in it than they were.

For C[C@H](CO)N1C[C@H](C)[C@@H](CN(C)C(=O)Nc2ccc3c(c2)OCO3)Oc2cc(C3=CCCC3)ccc2S1(=O)=O the results were IDH1 R132H inh 0, KDM4C inh 0, T cruzi growth-1 114*, T cruzi growth-2 96*, T cruzi growth-3 45, 3T3 cytotox -1 and NIH3T3 tox 2 17.
Screening COc1ccc(NC(=O)Nc2ccc3c(c2)C(=O)N([C@H](C)CO)C[C@@H](C)[C@@H](CN(C)S(=O)(=O)c2ccc(OC)cc2)OCCCC[C@H](C)O3)cc1 returned IDH1 R132H inh 2, KDM4C inh -1 and T cruzi growth-1 -60.
COc1ccc(-c2ccc3c(c2)O[C@H](CN(C)Cc2cccnc2)[C@H](C)CN([C@@H](C)CO)S3(=O)=O)cc1 was read as IDH1 R132H inh 0 and KDM4C inh 0.
Screening Cc1ccc(S(=O)(=O)N2C(=O)CCC2C(=O)Nc2ccc(Cl)c(C(F)(F)F)c2)cc1 (stereo unspecified) returned IDH1 R132H inh 0.
`C[C@@H]1CCCCO[C@@H](CN(C)Cc2ccc(C(F)(F)F)cc2)[C@@H](C)CN([C@H](C)CO)C(=O)c2cc(NC(=O)Nc3cccc4ccccc34)ccc2O1` gave KDM4C inh -5, T cruzi growth-1 102*, T cruzi growth-2 104*, T cruzi growth-3 32, 3T3 cytotox 10 and NIH3T3 tox 2 10.
`C[C@@H]1CCCCO[C@H](CN(C)C)[C@H](C)CN([C@H](C)CO)C(=O)c2cc(NS(=O)(=O)c3cccs3)ccc2O1` gave IDH1 R132H inh 4, KDM4C inh 0 and T cruzi growth-1 12.
C[C@@H]1CN([C@H](C)CO)C(=O)c2cccc(NC(=O)CCCCCC(=O)Nc3ccccc3N)c2O[C@H]1CN(C)S(=O)(=O)c1ccc(Cl)cc1 was read as KDM4C inh 0 and T cruzi growth-1 92.
`NC(=O)COc1ccc(NC(=O)c2cccnc2)cc1` gave IDH1 R132H inh 2.
`C[C@H](CO)N1C[C@H](C)[C@@H](CN(C)Cc2ccccc2)Oc2c(NC(=O)c3ccncc3)cccc2C1=O` gave KDM4C inh 0 and T cruzi growth-1 65.
`O=C(NC1CCCCC1)N1CC(=O)N2[C@H](C1)[C@H](c1ccc(-c3cccnc3)cc1)[C@@H]2CO` gave KDM4C inh 1.
`CC(C)NC(=O)N(C)C[C@H]1OCCCC[C@@H](C)Oc2ccc(NC(=O)Nc3ccc4c(c3)OCO4)cc2C(=O)N([C@@H](C)CO)C[C@H]1C` gave IDH1 R132H inh -1, KDM4C inh 0 and T cruzi growth-1 9.
COc1ccc(CN(C)C[C@H]2Oc3ccc(NS(=O)(=O)c4ccc(C)cc4)cc3CC(=O)N([C@@H](C)CO)C[C@@H]2C)cc1 was read as IDH1 R132H inh -1, KDM4C inh 5, T cruzi growth-1 104*, T cruzi growth-2 110*, T cruzi growth-3 8, 3T3 cytotox 4 and NIH3T3 tox 2 4.
COc1ccc(S(=O)(=O)N(C)CC(=O)Nc2ccc(F)c(Cl)c2)cc1C was read as IDH1 R132H inh 0.
C[C@H](CO)N1C[C@H](C)[C@H](CN(C)S(=O)(=O)c2ccc(C#N)cc2)Oc2ncc(-c3cccc(C(F)(F)F)c3)cc2C1=O was read as IDH1 R132H inh -2, KDM4C inh -2 and T cruzi growth-1 27.
Screening C[C@H](CO)N1C[C@H](C)[C@@H](CN(C)C(=O)Nc2cccc3ccccc23)OCCCC[C@H](C)Oc2ccc(NC(=O)Nc3ccc(C(F)(F)F)cc3)cc2C1=O returned IDH1 R132H inh 0, KDM4C inh 0 and T cruzi growth-1 50.
`Cc1cccc(OCC(=O)NC(=S)Nc2ccc(C)cc2O)c1` gave IDH1 R132H inh 0.
Cc1ccc(-c2ccc3c(c2)O[C@@H](CN(C)C(=O)C2CCC2)[C@H](C)CN([C@@H](C)CO)S3(=O)=O)cc1 was read as KDM4C inh 23 and T cruzi growth-1 70.
Screening COc1cccc(CN2CCCCN3[C@@H](CO)[C@@H](c4ccc(C#Cc5cccnc5)cc4)[C@@H]3C2)c1 returned KDM4C inh 0, T cruzi growth-1 118*, T cruzi growth-2 104*, T cruzi growth-3 inconclusive, 3T3 cytotox 27 and NIH3T3 tox 2 104*.
O=C(C[C@H]1CC[C@@H](NC(=O)c2ccc3c(c2)OCO3)[C@H](CO)O1)NCc1ccc(Cl)cc1 was read as IDH1 R132H inh 0, KDM4C inh -2 and T cruzi growth-1 35.
Screening CCC(=O)N1C[C@@H](C)[C@H](OC)CN(C)C(=O)c2ccc(NC(=O)c3ccccc3)cc2OC[C@@H]1C returned IDH1 R132H inh 0, KDM4C inh 0 and T cruzi growth-1 51.
Screening O=C(CCCCCC(=O)N/N=C/c1cccs1)NO returned IDH1 R132H inh 0.
For Cc1ccc(S(=O)(=O)N(C)C[C@@H]2Oc3ncc(C#CCC(C)C)cc3C(=O)N([C@H](C)CO)C[C@@H]2C)cc1 the results were IDH1 R132H inh 0, KDM4C inh -1, T cruzi growth-1 105*, T cruzi growth-2 105*, T cruzi growth-3 61, 3T3 cytotox 23 and NIH3T3 tox 2 64*.
`COc1cc2c(cc1NC(=O)COc1cccc(C)c1C)oc1ccccc12` gave IDH1 R132H inh 0.
`COc1ccc(S(=O)(=O)Nc2ccc3c(c2)C(=O)N([C@@H](C)CO)C[C@H](C)[C@H](CN(C)S(=O)(=O)c2ccc(OC)cc2)OCCCC[C@@H](C)O3)cc1` gave KDM4C inh 0, T cruzi growth-1 93*, T cruzi growth-2 106*, T cruzi growth-3 80, 3T3 cytotox 16 and NIH3T3 tox 2 23.
O=C(CCCCC(=O)N/N=C/c1ccc(O)cc1Br)NO was read as IDH1 R132H inh 1.
Screening Cc1sc(NC(=O)c2cc(-c3cccnc3)nc3ccccc23)c(C(=O)NC2CCCCC2)c1C returned IDH1 R132H inh 0.
Screening CCOc1ccccc1-c1nnc(SCC(=O)Nc2ccc(I)cc2)o1 returned IDH1 R132H inh 0.
`C[C@H]1CN([C@@H](C)CO)S(=O)(=O)c2ccc(C3=CCCC3)cc2O[C@H]1CN(C)Cc1ccccc1F` gave IDH1 R132H inh 0, KDM4C inh -3 and T cruzi growth-1 94.
For Cc1cccc(-c2ccc([C@@H]3[C@@H](CO)N4CCCCN(Cc5cncnc5)C[C@H]34)cc2)c1 the results were KDM4C inh 0 and T cruzi growth-1 48.
`CO[C@@H]1CC[C@H]2CCN(C)C(=O)CCCN(C)C(=O)c3cccc(C#N)c3OC[C@H]1O2` gave KDM4C inh 0 and T cruzi growth-1 -35.
COc1cccc(NC(=O)CSc2nnc(-c3ccc(Cl)cc3)n2-c2cccc(C)c2)c1 was read as IDH1 R132H inh 2.
CCCC#Cc1ccc2c(c1)O[C@H](CN(C)Cc1ccncc1)[C@@H](C)CN([C@H](C)CO)S2(=O)=O was read as IDH1 R132H inh 2, KDM4C inh 7, T cruzi growth-1 118*, T cruzi growth-2 98*, T cruzi growth-3 inconclusive, 3T3 cytotox 37* and NIH3T3 tox 2 104*.
Screening C[C@H]1CN([C@@H](C)CO)C(=O)c2cccc(NC(=O)c3ccncc3)c2O[C@@H]1CN(C)Cc1ccncc1 returned KDM4C inh 3 and T cruzi growth-1 52.
